# Measured values as given in publication PMC7945681 (Journal of materials chemistry. B, 2020).
# How the values were obtained:
# human VCAM1 = test: SPR measurement of peptide-VCAM1 binding; settings: for ∣ΔΔGB∣: ∣ΔGB,trans – ΔGB,cis∣ from SPR values
# Summary of the method: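 Peptide-functionalised gold sensor chips, with three sensors per ligand and ligand density measured by variable angle spectroscopic ellipsometry. Chip-bound peptide was conditioned to cis or trans isomer, then exposed to human VCAM1 at 0.01–1 mg mL−1 in PBS. KD was determined for each isomer.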
# VCAM1^+ BMECs = format: cell-based, human; settings: for co-localization of the cis isomer with anti-VCAM1 antibody: VCAM1^+ BMECs, confocal microscopy
Substance,∣ΔΔGB∣ (human VCAM1),co-localization of the cis isomer with anti-VCAM1 antibody (VCAM1^+ BMECs),"KD,trans/KD,cis (human VCAM1; affinity shift between trans and cis isomers, SPR)","binding to BMECs in trans configuration (VCAM1^+ BMECs; BMEC labelling, fluorescence microscopy)"
cycloAZOB[G-VHNKQHRP-K*] (sidechain bridge or staple),1.84,–,–,–
cycloAZOB[G-VHPKQHRS-K*] (sidechain bridge or staple),2.52,–,–,–
cycloAZOB[G-VHAKQHRN-K*]-K(Biotin) (sidechain bridge or staple),–,co-localization with anti-VCAM1 antibodies in cis configuration,–,–
cycloAZOB[G-VHAKQHRN-K*] (sidechain bridge or staple),2.93,clear co-localization,~ 130,negligible binding
cycloAZOB[G-VHPKQHRP-K*] (sidechain bridge or staple),1.52,–,–,–
